This note sets out measurements from PubChem BioAssay.

Active and inactive are the calls of the source.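 Rule for the calls, unless noted: active = viability at or under a set limit in both replicates, limit being median viability minus 3 SD (cut at about 48% in these data, passing the limit was not always enough); inconclusive = at or under the limit in just one replicate; inactive = at or above the limit in both replicates.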

Assay [1] in a line: Her2 expression decrease, cell viability multiplex – SKBR3 breast tumor cells, AlphaScreen, ATP viability, primary screen (AID 461;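 active = Her2 level under about 52% in both replicate screens, with viability over 70% of control, limit read from the data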;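 for Her2 level: lower value means less Her2 protein in the cells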;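 for viability: percent of carrier control wells set as 100% viability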). The note with it: SKBR3 Her2 protein level, 18-24 h, measured here: SKBR3 viability, ATP luminescence, at 10 µM. In general terms: In Alpha technology, singlet oxygen from a donor bead excites a nearby acceptor bead.
Assay [2] has as its target Receptor tyrosine-protein kinase erbB-2 (Homo sapiens) (UniProt P04626). The description is as above. The note with it: 18-24 h, at 10 µM, stronger effect = lower value.
Assay [3] can be described thus: reduced viability of SK-BR-3 breast cancer cells – cell-based, 24 h, human, pilot screen (AID 572;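 active = viability at or below 10% of carrier control in both of two separate runs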;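 note: compound exposure lasted between 18 and 24 h rather than exactly 24 h; 100% = carrier-treated control wells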). The following applies: SK-BR-3 viability, CellTiter-Glo luminescence, at 10 µM, stronger effect = lower value. (In general: Cellular ATP, detected with luciferase, serves as a proxy for viable cell number.)
A short description of assay [4]: HUVEC growth inhibition – cell-based, human, primary screen (AID 575;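 active = viability at or below 30% in both replicate assays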;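 note: 100% = median of untreated cell wells with 0.1% DMSO on each plate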). The following applies: HUVEC proliferation, CellTiter-Glo luminescence, 72 h; at 10 µM; stronger effect = lower value. The method, boiled down:
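Timing: 72 h treatment at 37 °C; material: HUVEC primary cells; technique: CellTiter-Glo luminescence measuring cellular ATP; controls: vehicle and MePR control wells; measure: percent of median DMSO-control luminescence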

Assay [5] in a line: H69AR cell proliferation blockers – human, duplicate replicates, primary screen (AID 580).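 Note: 100% = mean luminescence of untreated wells and 0% = no signal.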 The following applies: H69AR lung tumor cells viability, ATP luminescence, 72 h; at 10 µM; stronger effect = lower value.
A short description of assay [6]: MRP1 drug-resistance reversers in H69AR cells – cell-based, doxorubicin co-treatment, pilot screen (AID 601;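 active = viability loss from added drug above about 55%, and viability with drug at most 40%, in both replicates, limit read from the data, passing the limit was not always enough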). The following applies: CellTiter-Glo, 72 h, at 10 µM; for differential viability (reversal): stronger effect = higher value.
Assay [7] can be described thus: yeast transport mutant growth inhibition pilot in 384-well plates, post-Golgi transport modulator project (AID 636; in the data active = inhibition above about 31%). The following applies: absorbance 615 nm, about 18 h, stronger effect = higher value.
Assay [8] in a line: growth suppression of yeast trafficking mutant, preliminary HTS, modulators of trafficking downstream of Golgi apparatus project, 1536-format plate, OD 615 nm (AID 637; in the data active = inhibition above about 30%). The note with it: yeast transport mutant growth, absorbance 615 nm, 18 h; stronger effect = higher value.
Setting [9] is: H69AR cells + 2 uM doxorubicin, measured here: viability with 2 uM doxorubicin, stronger effect = lower value.
Setting [10] is: H69AR cells, compound alone cytotoxicity.

The viability is a read-out of living cells in per cent, often relative to untreated cells. For orientation: inhibition means the drop in the measured response relative to a control, in per cent.

Sequence of Receptor tyrosine-protein kinase erbB-2 (Homo sapiens) (P04626 whole entry, looked up): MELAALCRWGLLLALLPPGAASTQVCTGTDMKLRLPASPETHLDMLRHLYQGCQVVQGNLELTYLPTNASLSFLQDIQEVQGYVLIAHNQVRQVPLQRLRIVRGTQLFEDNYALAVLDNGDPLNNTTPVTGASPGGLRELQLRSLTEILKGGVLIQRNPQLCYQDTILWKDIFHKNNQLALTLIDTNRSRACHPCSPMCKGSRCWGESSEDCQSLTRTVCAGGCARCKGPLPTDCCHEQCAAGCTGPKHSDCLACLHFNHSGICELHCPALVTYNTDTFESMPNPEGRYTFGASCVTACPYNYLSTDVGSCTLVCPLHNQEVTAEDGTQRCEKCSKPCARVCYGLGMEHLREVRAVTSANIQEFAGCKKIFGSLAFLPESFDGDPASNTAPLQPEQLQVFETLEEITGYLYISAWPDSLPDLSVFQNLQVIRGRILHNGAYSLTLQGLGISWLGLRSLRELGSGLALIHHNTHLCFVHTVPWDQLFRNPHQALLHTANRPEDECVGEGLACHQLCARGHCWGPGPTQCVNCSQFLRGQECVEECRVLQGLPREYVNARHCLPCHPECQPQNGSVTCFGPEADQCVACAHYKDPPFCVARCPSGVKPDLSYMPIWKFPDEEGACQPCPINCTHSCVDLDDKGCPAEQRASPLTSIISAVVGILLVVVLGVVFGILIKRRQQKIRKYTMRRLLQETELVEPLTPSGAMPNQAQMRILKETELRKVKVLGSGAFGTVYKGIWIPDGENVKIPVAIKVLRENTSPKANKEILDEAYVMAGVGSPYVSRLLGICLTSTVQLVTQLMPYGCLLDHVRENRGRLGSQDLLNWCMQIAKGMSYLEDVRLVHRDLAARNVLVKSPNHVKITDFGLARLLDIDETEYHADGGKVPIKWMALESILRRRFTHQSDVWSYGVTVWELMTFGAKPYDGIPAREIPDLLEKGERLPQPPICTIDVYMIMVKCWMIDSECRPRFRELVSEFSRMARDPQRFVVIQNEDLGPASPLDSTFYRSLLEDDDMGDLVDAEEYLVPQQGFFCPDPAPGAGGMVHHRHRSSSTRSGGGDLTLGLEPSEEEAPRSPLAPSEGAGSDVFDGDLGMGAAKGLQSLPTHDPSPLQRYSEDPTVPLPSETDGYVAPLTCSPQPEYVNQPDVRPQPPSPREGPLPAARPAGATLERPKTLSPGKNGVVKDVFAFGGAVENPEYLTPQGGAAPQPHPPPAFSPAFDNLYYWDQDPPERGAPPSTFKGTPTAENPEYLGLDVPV

`Cn1c(=O)c(-c2ccccc2)nn2c3ccccc3nc12`: the viability was 82.5% in assay [1]; 82.5% (inactive) in assay [3]; 90.8% (inactive) in assay [4]; 90.8% (inactive) in assay [5]; 91.6% in assay [6] (setting [9]); 90.8% in assay [6] (setting [10]). The Her2 level in assay [2] is 63.5% (inactive). In addition, the differential viability (reversal) in assay [6] (H69AR cells + 2 uM doxorubicin) was -0.73% (inactive). Besides, the inhibition in assay [7] was -7.03% (inactive); in assay [8] it was 3% (inactive).
Turning to `Cc1cc(C)c2c(N)c(C(=O)N3CCN(c4ncccn4)CC3)sc2n1`, the viability in assay [1] was 104%; in assay [3], 104% (inactive); in assay [4] it was 98.2% (inactive); in assay [5], 101% (inactive); in assay [6] (setting [9]), 101%; in assay [6] (setting [10]), 101%. Further, in assay [2], the Her2 level is 96.5% (inactive). Besides, the differential viability (reversal) in assay [6] (H69AR cells + 2 uM doxorubicin) was 0.855% (inactive). Besides, the inhibition in assay [7] was -5.53% (inactive); in assay [8] it was 0.49% (inactive).
Regarding `COc1ccc(Cl)c(NCCC(=O)O)c1`, the viability in assay [1] is 88%; in assay [3], 88% (inactive); in assay [4] it was 98.6% (inactive); in assay [5], 95.6% (inactive); in assay [6] (setting [9]) it was 88.5%; in assay [6] (setting [10]), 95.6%. In addition, the Her2 level in assay [2] is 107% (inactive). In addition, the differential viability (reversal) in assay [6] (H69AR cells + 2 uM doxorubicin) was 7.1% (inactive). The inhibition in assay [7] is -1.37% (inactive); in assay [8], 9.37% (inactive).
In the case of `CCOC(=O)Nc1sc(=S)n(C)c1C`, the viability in assay [1] is 92.5%; in assay [3], 92.5% (inactive); in assay [4], 104% (inactive); in assay [5], 98% (inactive); in assay [6] (setting [9]) it was 94.9%; in assay [6] (setting [10]) it was 98%. Further, the Her2 level in assay [2] was 96% (inactive). For the same compound, in assay [6] (H69AR cells + 2 uM doxorubicin), the differential viability (reversal) was 3.1% (inactive). Moreover, the inhibition in assay [7] is -3.95% (inactive); in assay [8], 0.16% (inactive).
Consider `CCOC(=O)c1nnn(CC(=O)Nc2cccc(F)c2)c1C(=O)OCC`, for which the viability was 112% in assay [1]; 112% (inactive) in assay [3]; 100% (inactive) in assay [4]; 96.2% (inactive) in assay [5]; 92.4% in assay [6] (setting [9]); 96.2% in assay [6] (setting [10]). Besides, the Her2 level in assay [2] is 95% (inactive). For the same compound, in assay [6] (H69AR cells + 2 uM doxorubicin), the differential viability (reversal) is 3.89% (inactive). In addition, the values for the inhibition in assay [7] and in assay [8] were -1.04% (inactive) and -6.35% (inactive), respectively.
For the compound `COc1ccc(-n2ccnc2SCC(=O)NCc2ccc3c(c2)OCO3)cc1`, the viability in assay [1] was 128%; in assay [3] it was 128% (inactive); in assay [4], 95.3% (inactive); in assay [5] it was 87.2% (inactive); in assay [6] (setting [9]) it was 92.6%; in assay [6] (setting [10]), 87.2%. Besides, the Her2 level in assay [2] is 89.5% (inactive). Also, in assay [6] (H69AR cells + 2 uM doxorubicin), the differential viability (reversal) was -5.35% (inactive). In addition, the inhibition in assay [7] is -2.73% (inactive); in assay [8], -1.9% (inactive).
For the compound `Cc1ccc(NC(=O)C2CC=CCC2C(=O)N2CCCCC2)cc1` (stereo not given), the viability in assay [1] was 71%; in assay [3], 71% (inactive); in assay [4] it was 95.7% (inactive); in assay [5], 95.7% (inactive); in assay [6] (setting [9]), 83.2%; in assay [6] (setting [10]), 95.7%. Moreover, in assay [2], the Her2 level is 76.5% (inactive). In addition, in assay [6] (H69AR cells + 2 uM doxorubicin), the differential viability (reversal) was 12.5% (inactive). The inhibition in assay [7] is -5.54% (inactive); in assay [8], -1.31% (inactive).
In the case of `O=C(c1ccccc1)N1CCCCC(Sc2nnnn2-c2ccccc2)C1=O` (stereo not given), the viability in assay [1] was 89.5%; in assay [3] it was 89.5% (inactive); in assay [4] it was 82.7% (inactive); in assay [5] it was 104% (inactive); in assay [6] (setting [9]) it was 91.1%; in assay [6] (setting [10]) it was 104%. For the same compound, the Her2 level in assay [2] is 104% (inactive). In assay [6] (H69AR cells + 2 uM doxorubicin), the differential viability (reversal) was 12.6% (inactive). Moreover, the values for the inhibition in assay [7] and in assay [8] were -6.13% (inactive) and -0.32% (inactive), respectively.
On to `Cc1noc(C)c1S(=O)(=O)Nc1c(C)n(C)n(-c2ccccc2)c1=O`, for which the viability is 108% in assay [1]; 108% (inactive) in assay [3]; 104% (inactive) in assay [4]; 98.4% (inactive) in assay [5]; 90.3% in assay [6] (setting [9]); 98.4% in assay [6] (setting [10]). Besides, in assay [2], the Her2 level is 99% (inactive). Also, in assay [6] (H69AR cells + 2 uM doxorubicin), the differential viability (reversal) is 8.05% (inactive). The inhibition is -5.13% (inactive) in assay [7] and -1.11% (inactive) in assay [8].
On to `CCC(C)c1ccc(NC(=O)c2cccnc2)cc1` (stereo not given), for which the viability was 93% in assay [1]; 93% (inactive) in assay [3]; 81.6% (inactive) in assay [4]; 92.5% (inactive) in assay [5]; 87.4% in assay [6] (setting [9]); 92.5% in assay [6] (setting [10]). Moreover, the Her2 level in assay [2] is 106% (inactive). Besides, the differential viability (reversal) in assay [6] (H69AR cells + 2 uM doxorubicin) was 5.06% (inactive). For the same compound, the inhibition in assay [7] was -0.54% (inactive); in assay [8] it was -1.64% (inactive).
Consider `COc1cccc(CNc2cccc3cccnc23)c1O`, for which the viability in assay [1] was 102%; in assay [3], 102% (inactive); in assay [4], 73.5% (inactive); in assay [5], 78.4% (inactive); in assay [6] (setting [9]), 93%; in assay [6] (setting [10]), 78.4%. In assay [2], the Her2 level is 82.5% (inactive). In assay [6] (H69AR cells + 2 uM doxorubicin), the differential viability (reversal) is -14.6% (inactive). Besides, the figures for the inhibition in assay [7] and in assay [8] were -3.16% (inactive) and -1.97% (inactive), respectively.
Turning to `Cc1nc(C)c(C(=O)C2=C(O)C(=O)N(CCN3CCOCC3)C2c2cccnc2)s1` (stereo not given), the viability in assay [1] is 104%; in assay [3], 104% (inactive); in assay [4], 99.1% (inactive); in assay [5], 97.4% (inactive); in assay [6] (setting [9]), 87%; in assay [6] (setting [10]), 97.4%. The Her2 level in assay [2] is 93% (inactive). Further, the differential viability (reversal) in assay [6] (H69AR cells + 2 uM doxorubicin) was 10.4% (inactive). Also, the inhibition is -3.95% (inactive) in assay [7] and 12.9% (inactive) in assay [8].
For the compound `O=S(=O)(c1ccccc1)c1nc(-c2ccco2)oc1NCCCN1CCOCC1`, the viability is 91% in assay [1]; 91% (inactive) in assay [3]; 84.6% (inactive) in assay [4]; 95.4% (inactive) in assay [5]; 96.8% in assay [6] (setting [9]); 95.4% in assay [6] (setting [10]). The Her2 level in assay [2] is 100% (inactive). In assay [6] (H69AR cells + 2 uM doxorubicin), the differential viability (reversal) is -1.43% (inactive). Also, the inhibition in assay [7] is -1.73% (inactive); in assay [8], -3.23% (inactive).
With `COc1ccc2nc(NC(=O)C3CCCN(S(=O)(=O)c4cccc5nsnc45)C3)sc2c1` (stereo not given), the viability in assay [1] is 96.5%; in assay [3], 96.5% (inactive); in assay [4], 75% (inactive); in assay [5], 83.1% (inactive); in assay [6] (setting [9]), 93.2%; in assay [6] (setting [10]), 83.1%. In addition, the Her2 level in assay [2] is 97.5% (inactive). In assay [6] (H69AR cells + 2 uM doxorubicin), the differential viability (reversal) was -10.1% (inactive). Further, the inhibition in assay [7] is 4.53% (inactive); in assay [8] it was -2.7% (inactive).
